Experimental data: ChEMBL document CHEMBL2429728, “Novel Macrocyclic Amidinoureas: Potent Non-Azole Antifungals Active against Wild-Type and Resistant Candida Species” (2013)
In brackets after ≈: the same amount, converted by molar mass.

Columns and labels:
Format in all cases: functional
[1] = system: Candida tropicalis; test: Antifungal activity against Candida tropicalis ATCC 200956 after 24 hrs by visually and spectrophotometric analysis; conditions: ATCC 200956, 24 h
Outline: (§1)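 Read-out is MIC90 in μg/mL, scored at 24 h both by eye and spectrophotometrically. The panel is Candida isolates that earlier reports describe as amphotericin B-resistant, with amphotericin B run alongside as the reference drug.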

[2] = system: Clavispora lusitaniae; test: Antifungal activity against Candida lusitaniae ATCC 60247 after 24 hrs by visually and spectrophotometric analysis; conditions: ATCC 60247, 24 h; outline: as §1
[3] = system: Clavispora lusitaniae; test: Antifungal activity against Candida lusitaniae ATCC 24348 after 24 hrs by visually and spectrophotometric analysis; conditions: ATCC 24348, 24 h; outline: as §1
[4] = system: Clavispora lusitaniae; test: Antifungal activity against Candida lusitaniae ATCC 200953 after 24 hrs by visually and spectrophotometric analysis; outline: as §1
[5] = system: Clavispora lusitaniae; test: Antifungal activity against Candida lusitaniae ATCC 200952 after 24 hrs by visually and spectrophotometric analysis; outline: as §1
[6] = system: Clavispora lusitaniae; test: Antifungal activity against Candida lusitaniae ATCC 200951 after 24 hrs by visually and spectrophotometric analysis; outline: as §1
[7] = system: Clavispora lusitaniae; test: Antifungal activity against Candida lusitaniae ATCC 200950 after 24 hrs by visually and spectrophotometric analysis; conditions: ATCC 200950, 24 h; outline: as §1
[8] = system: Candida albicans; test: Antifungal activity against Candida albicans ATCC 200955 after 24 hrs by visually and spectrophotometric analysis; conditions: ATCC 200955, 24 h
Outline: (§2)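 Endpoint is MIC90, in μg/mL, read at 24 h by both visual inspection and spectrophotometry.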

[9] = system: Nakaseomyces glabratus; test: Antifungal activity against fluconazole-resistant Candida glabrata DSY2271 increase expressing of CgCDR2 genes after 24 hrs by visually and spectrophotometric analysis; conditions: DSY2271, 24 h; outline: as §2
[10] = system: Nakaseomyces glabratus; test: Antifungal activity against fluconazole-resistant Candida glabrata DSY2254 increase expressing of CgCDR1 and CgCDR2 genes after 24 hrs by visually and spectrophotometric analysis; conditions: DSY2254, 24 h; outline: as §2
[11] = system: Nakaseomyces glabratus; test: Antifungal activity against fluconazole-resistant Candida glabrata DSY756 increase expressing of CgCDR1, CgCDR2, and CgSNQ2 genes after 24 hrs by visually and spectrophotometric analysis; conditions: DSY756, 24 h; outline: as §2
[12] = system: Nakaseomyces glabratus; test: Antifungal activity against fluconazole-resistant Candida glabrata DSY754 increase expressing of CgCDR1 gene after 24 hrs by visually and spectrophotometric analysis; conditions: DSY754, 24 h; outline: as §2
[13] = system: Nakaseomyces glabratus; test: Antifungal activity against fluconazole-resistant Candida glabrata DSY530 increase expressing of CgCDR1 gene after 24 hrs by visually and spectrophotometric analysis; conditions: DSY530, 24 h; outline: as §2
[14] = system: Candida albicans; test: Antifungal activity against fluconazole-resistant Candida albicans DSY751 harboring ERG11 gene mutant and increase expressing of MDR1 gene after 24 hrs by visually and spectrophotometric analysis; conditions: DSY751, 24 h; outline: as §2
[15] = system: Candida albicans; test: Antifungal activity against fluconazole-resistant Candida albicans DSY775 harboring ERG11 gene mutant and increase expressing of CDR1 and CDR2 genes after 24 hrs by visually and spectrophotometric analysis; conditions: DSY775, 24 h; outline: as §2
[16] = system: Candida albicans; test: Antifungal activity against fluconazole-resistant Candida albicans DSY735 expressing high level of CDR1 and CDR2 genes after 24 hrs by visually and spectrophotometric analysis; conditions: DSY735, 24 h; outline: as §2
[17] = system: Candida albicans; test: Antifungal activity against fluconazole-resistant Candida albicans DSY292 harboring ERG11 gene mutant and increase expressing of MDR1 gene after 24 hrs by visually and spectrophotometric analysis; conditions: DSY292, 24 h; outline: as §2
[18] = system: Candida albicans; test: Antifungal activity against fluconazole-resistant Candida albicans DSY348 harboring ERG11 gene mutant and increase expressing of CDR1 and CDR2 genes after 24 hrs by visually and spectrophotometric analysis; conditions: DSY348, 24 h; outline: as §2
[19] = system: Candida albicans; test: Antifungal activity against fluconazole-resistant Candida albicans DSY289 harboring ERG11 gene mutant and increase expressing of CDR1 and CDR2 genes after 24 hrs by visually and spectrophotometric analysis; conditions: DSY289, 24 h; outline: as §2
[20] = system: Candida albicans; test: Antifungal activity against fluconazole-resistant Candida albicans DSY296 harboring ERG11 gene mutant and increase expressing of CDR1 and CDR2 genes after 24 hrs by visually and spectrophotometric analysis; conditions: DSY296, 24 h; outline: as §2
[21] = system: Candida albicans; test: Antifungal activity against fluconazole-resistant Candida albicans DSY284 harboring ERG11 gene mutant and increase expressing of CDR1 and CDR2 genes after 24 hrs by visually and spectrophotometric analysis; conditions: DSY284, 24 h; outline: as §2
[22] = system: Nakaseomyces glabratus; test: Antifungal activity against wild type Candida glabrata after 24 hrs by visually and spectrophotometric analysis
[23] = system: Kluyveromyces marxianus; test: Antifungal activity against wild type Candida kefyr after 24 hrs by visually and spectrophotometric analysis
[24] = system: Candida tropicalis; test: Antifungal activity against wild type Candida tropicalis after 24 hrs by visually and spectrophotometric analysis
[25] = system: Candida parapsilosis; test: Antifungal activity against wild type Candida parapsilosis ATCC 34136 after 24 hrs by visually and spectrophotometric analysis; conditions: Lodderomyces parapsilosis, ATCC 34136, 24 h
[26] = system: Pichia kudriavzevii; test: Antifungal activity against wild type Candida krusei ATCC 14243 after 24 hrs by visually and spectrophotometric analysis; conditions: ATCC 14243, 24 h
[27] = system: Meyerozyma guilliermondii; test: Antifungal activity against wild type Candida guilliermondii after 24 hrs by visually and spectrophotometric analysis
[28] = system: Candida albicans; test: Antifungal activity against wild type Candida albicans ATCC 60193 after 24 hrs by visually and spectrophotometric analysis; conditions: ATCC 60193, 24 h

SMILES | MIC90 [1] | MIC90 [2] | MIC90 [3] | MIC90 [4] | MIC90 [5] | MIC90 [6] | MIC90 [7] | MIC90 [9] | MIC90 [10] | MIC90 [11] | MIC90 [12] | MIC90 [13] | MIC90 [14] | MIC90 [15] | MIC90 [16] | MIC90 [17] | MIC90 [18] | MIC90 [19] | MIC90 [20] | MIC90 [21] | also measured
C/C=C/CNC(=N)NCCCCCCCCN1CCCCCCOc2ccccc2CNC(=N)NC1=O.O=C(O)C(F)(F)F | 10 µg/mL | 5 µg/mL | 5 µg/mL | 5 µg/mL | 5 µg/mL | 5 µg/mL | 5 µg/mL | 36 µg/mL | 40 µg/mL | 36 µg/mL | 40 µg/mL | 36 µg/mL | 10 µg/mL | 10 µg/mL | 5 µg/mL | 10 µg/mL | 5 µg/mL | 5 µg/mL | 10 µg/mL | 9 µg/mL | MIC90 [8]: 5 µg/mL; MIC90 [22]: 16 µg/mL; MIC90 [23]: 2 µg/mL; MIC90 [24]: 1 µg/mL; MIC90 [25]: 2 µg/mL; MIC90 [26]: 4 µg/mL; MIC90 [27]: 2 µg/mL; MIC90 [28]: 4 µg/mL
C/C=C/CNC(=N)NCCCCCCCCN1CCCCOC(=O)CCNC(=N)NC1=O.O=C(O)C(F)(F)F | 16 µg/mL | 4 µg/mL | 4 µg/mL | 8 µg/mL | 4 µg/mL | 4 µg/mL | 8 µg/mL | 64 µg/mL | 128 µg/mL | 128 µg/mL | 64 µg/mL | 64 µg/mL | 16 µg/mL | 16 µg/mL | 8 µg/mL | 16 µg/mL | 8 µg/mL | 8 µg/mL | 16 µg/mL | 16 µg/mL | MIC90 [8]: 8 µg/mL; MIC90 [22]: 64 µg/mL; MIC90 [23]: 32 µg/mL; MIC90 [24]: 32 µg/mL; MIC90 [25]: 32 µg/mL; MIC90 [26]: 64 µg/mL; MIC90 [27]: 32 µg/mL; MIC90 [28]: 32 µg/mL
C/C=C/CNC(=N)NCCCCCCCCN1CCCCCCCCNC(=N)NC1=O |  |  |  |  |  |  |  |  |  |  |  |  |  |  |  |  |  |  |  |  | MIC50 [22]: 20 µg/mL (≈ 45.9 µM); MIC50 [24]: 1.25 µg/mL (≈ 2.87 µM); MIC50 [25]: 5 µg/mL (≈ 11.5 µM); MIC50 [26]: 5 µg/mL (≈ 11.5 µM); MIC50 [28]: 2.5 µg/mL (≈ 5.74 µM)
C[C@@H]1[C@H](O)[C@@H](C)/C=C/C=C/C=C/C=C/C=C/C=C/C=C/[C@H](O[C@@H]2O[C@H](C)[C@@H](O)[C@H](N)[C@@H]2O)C[C@@H]2O[C@](O)(C[C@@H](O)C[C@@H](O)[C@H](O)CC[C@@H](O)C[C@@H](O)CC(=O)O[C@H]1C)C[C@H](O)[C@H]2C(=O)O [AMPHOTERICIN B] | 8 µg/mL (≈ 8.66 µM) | 0.125 µg/mL (≈ 0.135 µM) | 0.125 µg/mL (≈ 0.135 µM) | 1 µg/mL (≈ 1.08 µM) | 2 µg/mL (≈ 2.16 µM) | 1 µg/mL (≈ 1.08 µM) | 1 µg/mL (≈ 1.08 µM) |  |  |  |  |  |  |  |  |  |  |  |  |  | MIC90 [8]: 2 µg/mL (≈ 2.16 µM)
OC(Cn1cncn1)(Cn1cncn1)c1ccc(F)cc1F [FLUCONAZOLE] |  |  |  |  |  |  |  | 64 µg/mL (≈ 209 µM) | 128 µg/mL (≈ 418 µM) | 128 µg/mL (≈ 418 µM) | 64 µg/mL (≈ 209 µM) | 64 µg/mL (≈ 209 µM) | 256 µg/mL (≈ 836 µM) | 128 µg/mL (≈ 418 µM) | 64 µg/mL (≈ 209 µM) | 64 µg/mL (≈ 209 µM) | 32 µg/mL (≈ 104 µM) | 256 µg/mL (≈ 836 µM) | 128 µg/mL (≈ 418 µM) | 256 µg/mL (≈ 836 µM) | MIC90 [22]: 16 µg/mL (≈ 52.2 µM); MIC90 [23]: 1 µg/mL (≈ 3.27 µM); MIC90 [24]: 2 µg/mL (≈ 6.53 µM); MIC90 [25]: 0.5 µg/mL (≈ 1.63 µM); MIC90 [26]: 256 µg/mL (≈ 836 µM); MIC90 [27]: 4 µg/mL (≈ 13.1 µM); MIC90 [28]: 2 µg/mL (≈ 6.53 µM)
C[C@@H](c1ncncc1F)[C@](O)(Cn1cncn1)c1ccc(F)cc1F [VORICONAZOLE] |  |  |  |  |  |  |  | 0.125 µg/mL (≈ 0.358 µM) | 2 µg/mL (≈ 5.73 µM) | 4 µg/mL (≈ 11.5 µM) | 2 µg/mL (≈ 5.73 µM) | 0.5 µg/mL (≈ 1.43 µM) | 0.25 µg/mL (≈ 0.716 µM) | 8 µg/mL (≈ 22.9 µM) | 2 µg/mL (≈ 5.73 µM) | 2 µg/mL (≈ 5.73 µM) | 0.25 µg/mL (≈ 0.716 µM) | 8 µg/mL (≈ 22.9 µM) | 8 µg/mL (≈ 22.9 µM) | 4 µg/mL (≈ 11.5 µM) | 
